Assay results from ChEMBL document CHEMBL1132643, “Novel inhibitors of Erm methyltransferases from NMR and parallel synthesis” (J Med Chem, 1999).

Columns and labels:
[1] = The binding affinity towards N-labeled Erythromycin-resistant ErmAM methylase evaluated by NMR
Outline: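 Uniformly 15N-labeled ErmAM, 0.3 mM in H2O/D2O 9:1 with 20 mM BisTris, 10 mM DTT, pH 6.5. Ligand added in perdeuterated DMSO. Sensitivity-enhanced 15N HSQC run at 30 °C with and without ligand, screening at 1.0 mM. KD from chemical shift changes versus ligand concentration, fit to a single-site model by least-squares grid search.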

[2] = target: rRNA adenine N-6-methyltransferase (Bacillus subtilis, UniProt P13956); assay: Inhibitory activity against ErmC methylase
Outline: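 ErmC′ (143 nM) preincubated with compound, in duplicate, 15 min at room temperature in 50 mM Tris pH 7.5, 40 mM KCl, 4 mM MgCl2, 10 mM DTT. Started with 250 nM S-adenosyl-L-[methyl-3H]methionine and 80 nM E. coli rRNA, 2 h room temperature. Stopped with 10% TCA/100 mM KCl, filtered, washed. Precipitated counts taken as percent inhibition versus no-inhibitor wells, and IC50 read from concentration curve.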

[3] = target: T1, rRNA adenine N-6-methyltransferase (Streptococcus pneumoniae, UniProt P21236); assay: Inhibitory activity against ErmAM methylase
T1 sequence (P21236 whole entry): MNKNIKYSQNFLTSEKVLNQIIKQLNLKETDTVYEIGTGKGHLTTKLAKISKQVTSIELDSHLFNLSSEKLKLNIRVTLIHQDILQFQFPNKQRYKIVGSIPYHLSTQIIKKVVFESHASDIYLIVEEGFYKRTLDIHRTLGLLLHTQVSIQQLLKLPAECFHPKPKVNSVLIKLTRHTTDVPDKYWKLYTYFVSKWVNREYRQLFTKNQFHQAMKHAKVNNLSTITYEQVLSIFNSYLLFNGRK
Outline: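 Radiometric methyltransferase assay in 50 mM Tris pH 7.5, 100 mM KCl, 4 mM MgCl2, 1 mM DTT with 95 nM ErmAM. Enzyme was preincubated with compound for 15 min at room temperature, in duplicate. Reaction was then started with 250 nM S-adenosyl-L-[methyl-3H]methionine and 80 nM E. coli rRNA and run 2 h at room temperature. It was stopped with 10% TCA/100 mM KCl on ice. TCA-precipitated counts were read after filtration. IC50 was taken from percent inhibition versus control plotted against concentration.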

[4] = The binding affinity towards ErmAM methylase identified by NMR

Sequence of rRNA adenine N-6-methyltransferase (Bacillus subtilis, UniProt P13956) (P13956 whole entry): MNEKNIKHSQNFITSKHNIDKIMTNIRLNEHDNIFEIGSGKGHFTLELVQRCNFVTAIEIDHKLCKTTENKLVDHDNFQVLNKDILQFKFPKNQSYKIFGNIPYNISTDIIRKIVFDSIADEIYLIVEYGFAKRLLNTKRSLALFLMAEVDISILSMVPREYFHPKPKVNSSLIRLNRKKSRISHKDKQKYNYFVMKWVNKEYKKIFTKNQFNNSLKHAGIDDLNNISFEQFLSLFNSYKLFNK

SMILES | Kd [1] [µM] | Ki [2] [µM] | Ki [3] [µM] | Kd [4] [µM]
CSc1nc(N)nc(N)n1 | 1000 |  |  | 
C[C@@H](Nc1nc(N)nc(N2CCCCC2)n1)c1ccccc1 |  | > 100 | > 100 | 
Nc1nc(Nc2ccccc2)nc(N2CCCCC2)n1 |  | > 100 | > 100 | 
c1ccc2c(c1)CC(Nc1ncnc(N3CCCCC3)n1)C2 |  | > 100 | > 75 | 
COc1ccc2c(c1)CC(Nc1nc(N)nc(N3CCCCC3)n1)C2 (configuration not stated) |  | 75 | 6 | 
Nc1nc(NC2CCCCC2)nc(-c2ccc(O)cc2)n1 |  |  |  | 310
Nc1nc(NC2CCc3ccccc32)nc(N2CCCCC2)n1 (configuration not stated) |  | > 100 | 75 | 
Nc1nc(NC2Cc3ccccc3C2)cc(-c2ccc(NCCCc3ccccc3O)cc2)n1 |  | 12.5 | 7.5 | 
Nc1nc(NC2Cc3ccc(F)cc3C2)nc(N2CCCCC2)n1 (configuration not stated) |  | 37 | 3 | 
Nc1nc(NC2CCCCC2)nc(N2CCCCC2)n1 |  | > 100 | 75 | 
Nc1nc(NCCCc2c(O)cc(Cl)cc2Cl)nc(NC2Cc3ccccc3C2)n1 |  | > 100 | 10 | 
Nc1nc(NC2Cc3ccccc3C2)nc(C2CCCCC2)n1 |  | > 100 | 25 | 
Nc1ccc(-c2nc(N)nc(NC3Cc4ccccc4C3)n2)cc1 |  | > 50 | 35 | 
Nc1nc(N)nc(N2CCCCC2)n1 |  |  |  | 5000
Nc1nc(N2CCCCC2)nc(N2CCCCC2)n1 |  | > 100 | > 100 | 
Nc1nc(NC2Cc3ccccc3C2)nc(N2CCC(C(=O)O)CC2)n1 |  | > 100 | > 100 | 
Nc1cccc(-c2nc(N)nc(NC3Cc4ccccc4C3)n2)c1 |  | 10 | 4 | 
Nc1nc(NC2Cc3ccccc3C2)nc(N2CCCC(CO)C2)n1 (configuration not stated) |  | > 100 | 12.5 | 
Nc1nc(N)nc(-c2ccc(O)cc2)n1 |  |  |  | 12000
Nc1nc(NC2Cc3ccccc3C2)nc(N2CCCCC2)n1 |  | 75 | 8 | 
Oc1nc(NC2Cc3ccccc3C2)nc(N2CCCCC2)n1 |  | > 100 | > 100 | 
Nc1ccc(-c2cc(NC3Cc4ccccc4C3)nc(N)n2)cc1 |  | > 100 | 75 | 
CN(c1nc(N)nc(N2CCCCC2)n1)C1CCCCC1 |  | > 100 | > 100 | 
Nc1nc(NC2Cc3ccccc3C2)nc(N2CCC(CO)CC2)n1 |  | 75 | 9 | 
CSc1nc(N)nc(NC2Cc3ccccc3C2)n1 |  | > 100 | 10 | 
Nc1nc(NC2Cc3ccccc3C2)nc(N2CCC(C(=O)NCCc3c[nH]c4ccccc34)CC2)n1 |  | 20 | 2 | 
c1cnc2[nH]ccc2c1 | 1300 |  |  | 
Nc1nc(NC2CCCCC2)nc(NC2Cc3ccccc3C2)n1 |  | > 100 | > 100 | 
Nc1ncnc2c1ncn2[C@@H]1O[C@H](CSCC[C@H](N)C(=O)O)[C@@H](O)[C@H]1O [S-ADENOSYLHOMOCYSTEINE] |  |  | 40 | 
